# High-throughput results deposited in PubChem by Johns Hopkins Ion Channel Center.
# KCNK3 block: human KCNK3 channel inhibition, primary screen; O14649; CHO-KCNK3 thallium flux, FluxOR fluorescence; active compounds read low; B-score at 10 µM; 340,000 compounds, 0.84% hits;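 active = B-score under library mean minus 4 SD, starting fluorescence ratio at most library mean plus 5 SD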;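 note: more negative B-score means stronger inhibition of thallium flux through KCNK3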
# Target sequence (O14649 whole entry, looked up): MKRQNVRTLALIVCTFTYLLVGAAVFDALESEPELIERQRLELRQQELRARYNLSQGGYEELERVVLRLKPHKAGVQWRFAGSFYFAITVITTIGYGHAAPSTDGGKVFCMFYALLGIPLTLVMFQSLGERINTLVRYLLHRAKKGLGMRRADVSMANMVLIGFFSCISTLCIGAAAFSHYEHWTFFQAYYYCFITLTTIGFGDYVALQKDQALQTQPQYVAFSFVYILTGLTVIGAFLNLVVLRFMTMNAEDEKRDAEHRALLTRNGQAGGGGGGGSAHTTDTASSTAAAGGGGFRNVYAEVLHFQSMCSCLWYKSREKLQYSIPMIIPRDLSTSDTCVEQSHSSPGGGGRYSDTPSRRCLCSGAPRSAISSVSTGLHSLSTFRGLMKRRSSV
# hERG rescue: shields human hERG channel from block by proarrhythmic agents. CHO-hERG, FluxOR thallium flux, dofetilide IC70 present. 310,000 compounds, 0.51% hits. Q12809. activation (rescue from dofetilide block), less the hit threshold, % at 10 µM. AID 1511;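 active = activation above the mean of controls blocked by dofetilide plus 5 SD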;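 note: thallium influx through hERG after potassium depolarization seen as dye fluorescence rise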
# KCNK9 inh-1: inhibitors of human KCNK9 two-pore domain potassium channel | Q9NPC2 | HEK293 KCNK9, FluxOR thallium flux fluorescence; active compounds read low | B-score at 10 µM | 310,000 compounds, 1.2% hits | AID 488922;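 active = ratio B-score over 3 SD below the library mean, with starting fluorescence within 5 SD of its mean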;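 note: negative B-score means less thallium flux so channel inhibition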
# Kir21 block: inhibitors of mouse Kir2.1 inward-rectifier potassium channel; B-score at 10 µM; P35561; AID 1672; HEK293-Kir2.1, FluxOR thallium flux fluorescence; active compounds read low; 310,000 compounds, 0.85% hits;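 active = fluorescence ratio B-score at or below minus 3 SD of library scores, with starting-brightness B-score within 2 SD, cut at about -4.2 in these data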;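 note: channel flux triggered by added potassium and thallium sulfate stimulus; B-score of peak minus minimum fluorescence over baseline after thallium stimulus; more negative B-score means stronger Kir2.1 block with less thallium influx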
# Target sequence (P35561 whole entry, looked up): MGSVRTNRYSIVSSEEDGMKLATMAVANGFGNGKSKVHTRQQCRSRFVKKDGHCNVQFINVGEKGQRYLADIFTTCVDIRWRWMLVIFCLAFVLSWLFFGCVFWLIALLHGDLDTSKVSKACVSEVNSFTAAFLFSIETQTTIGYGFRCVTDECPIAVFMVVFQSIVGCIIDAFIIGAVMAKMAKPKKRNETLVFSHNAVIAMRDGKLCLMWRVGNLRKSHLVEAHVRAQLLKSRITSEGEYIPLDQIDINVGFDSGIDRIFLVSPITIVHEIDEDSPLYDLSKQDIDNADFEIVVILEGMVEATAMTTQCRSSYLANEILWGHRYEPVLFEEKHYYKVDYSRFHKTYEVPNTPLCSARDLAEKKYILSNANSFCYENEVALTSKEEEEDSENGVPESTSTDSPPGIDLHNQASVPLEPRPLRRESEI
# KCNQ1 act: human KCNQ1 channel potentiation or activation; B-score at 10 µM; CHO-K1 KCNQ1, thallium flux FluxOR fluorescence; active compounds read high; AID 2648; 310,000 compounds, 0.35% hits; P51787;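 active = fluorescence ratio B-score, a plate-corrected score, at least three library SD, with initial intensity B-score within 5 SD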
#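 Medium – assay buffer, equal DMSO in all wells · Material – CHO-K1 cell line with stable KCNQ1 potassium channel expression · Signal – kinetic FluxOR thallium fluorescence, 10-s 1-Hz baseline, 110-s post-stimulus read · Compound – single concentration per compound, DMSO matched to controls · Schedule – 37 °C overnight plating, 90-min dark dye load, 20-min compound pretreatment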
# KCNQ1 block: human KCNQ1 channel inhibition. B-score at 10 µM. CHO-K1 KCNQ1, FluxOR thallium flux fluorescence; active compounds read high. P51787. AID 2642. 310,000 compounds, 1.3% hits;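 active = compounds whose thallium flux B-score, printed positive for inhibition, exceeds three library SD while starting fluorescence stays within three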;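 note: channel opened by potassium depolarization with thallium stimulus after 20 min compound exposure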
# hERG ctr: blocks human hERG, in counter-screen for Kir2.1 inhibitors | shares compounds with Kir21 block | hERG-expressing cells, thallium flux | inhibition, % at 10 µM | 320 compounds, 20% hits | AID 2236;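 note: host cells are CHO cells stably expressing hERG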
# KCNK9 inh-2: human KCNK9 off-target activity of Kir2.1 blockers; KCNK9-expressing cells, ion flux inhibition; shares compounds with Kir21 block; 320 compounds, 5% hits; inhibition, % at 10 µM
# Kir21 ephys inh: inhibitors of mouse Kir2.1 potassium channel. shares compounds with Kir21 block. Kir2.1 cells, automated patch-clamp current inhibition. inhibition, % at 25 µM. 320 compounds, 71% hits
# KCNQ1 inh valid: confirmation of human KCNQ1 potassium channel inhibitors | inhibition, % at 10 µM | 1,600 compounds, 93% hits | KCNQ1 cell line, FluxOR thallium flux fluorescence | shares compounds with KCNQ1 block;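 active = primary screen active, with duplicate mean exceeding buffer control mean plus 3 SD of buffer wells, cut at about 28% in these data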;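 note: 0% = buffer control ratio and 100% = XE991 inhibitor control ratio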
# CHO Tl flux: activity in parental CHO cells lacking KCNQ1 | fluorescence ratio (Tl flux) at 10 µM | parental CHO-K1, FluxOR thallium flux fluorescence ratio; active compounds read low; zero means no signal rise above baseline | 1,600 compounds, 21% hits | shares compounds with KCNQ1 block;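 active = mean of duplicate thallium-flux fluorescence ratios in parental host cells more than 5 SD below the buffer control mean, cut at about 0.38 in these data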;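 note: ratio is peak minus minimum fluorescence divided by baseline fluorescence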
# KCNQ1 APC inh: blocks human KCNQ1 current in automated patch clamp; 490 compounds, 20% hits; calls only at 10 µM; shares compounds with KCNQ1 block; KCNQ1-CHO cells;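 active = KCNQ1 current drop exceeding 3 SD of negative control wells, seen in both duplicate runs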;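 note: steady state current during a 2 s step from -80 to +40 mV; negative values mean current inhibition and positive values mean potentiation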
# KCNQ2 spec: rat KCNQ2 inhibition in KCNQ1 inhibitor specificity screen | inhibition, % at 10 µM | KCNQ2 cells, FluxOR thallium flux fluorescence | shares compounds with KCNQ1 block | 1,600 compounds, 71% hits;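 active = mean percent inhibition of the KCNQ2 thallium signal more than 5 SD above the buffer-only control wells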;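 note: KCNQ2 expressed in CHO cells; 0% = buffer control wells and 100% = XE-991 inhibitor control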
# KCNQ1-KCNE1 inh: KCNQ1 inhibitor that also blocks human KCNQ1/KCNE1 channel; shares compounds with KCNQ1 block; KCNQ1/KCNE1 cells, FluxOR thallium flux fluorescence; inhibition, % at 10 µM; 1,600 compounds, 77% hits; AID 652147;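 active = mean percent inhibition of duplicate wells above the buffer-only control mean plus 3 SD of those controls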;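 note: 0% = buffer only wells and 100% = XE-991 inhibitor control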
# KCNK9 inh conf: confirmation of human KCNK9 potassium channel inhibitors | shares compounds with KCNK9 inh-1 | HEK293 KCNK9 cells, FluxOR thallium flux fluorescence | inhibition, % at 10 µM | 4,900 compounds, 43% hits;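 active = thallium signal inhibited by more than 5 SD of the compound-free buffer control wells, on both duplicate plates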;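 note: 0% = assay buffer control wells without compound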
# Kir2-1 spec: selectivity of KCNK9 modulators against mouse Kir2.1 | shares compounds with KCNK9 inh-1 | AID 492993 | 4,900 compounds, 4% hits | inhibition, % at 10 µM | Kir2.1 cells, FluxOR thallium flux fluorescence;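 active = thallium signal drop more than 5 SD beyond the mean of the no-compound control wells, seen in both duplicate plates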;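 note: signal is fluorescence rise after thallium addition divided by baseline fluorescence; plate controls were assay buffer only for no effect and full block by chlorpromazine control for full effect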
# HEK293 Tl ctr: second counter-screen for KCNK9 modulators: effect in non-induced cells; non-induced KCNK9-HEK293, FluxOR thallium flux; inhibition, % at 10 µM; AID 492997; shares compounds with KCNK9 inh-1; 4,900 compounds, 40% hits;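 active = thallium signal drop beyond 5 SD of the untreated control mean, on both duplicate plates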;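 note: plate controls were buffer only IC0 wells for no effect and SID17386958 at its maximal inhibitory level for full effect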
# KCNK3 inh conf: confirmation of human KCNK3 two-pore domain potassium channel inhibitors | ratio percent of control, % at 10 µM | AID 651638 | CHO-KCNK3 thallium flux, FluxOR fluorescence; 0% buffer, 100% carvedilol maximal block | shares compounds with KCNK3 block | 2,400 compounds, 99% hits;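 active = ratio percent of control, averaged over triplicates, above buffer control mean plus 5 SD, cut at about 64% in these data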;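 note: ratio is the fluorescence rise from min to max over baseline after thallium stimulus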
# KCNK3 noninduced: KCNK3 inhibitor counter-screen hit in non-induced cells; shares compounds with KCNK3 block; non-induced KCNK3 parental cells, FluxOR thallium flux; active compounds read low; thallium flux ratio (lower = more inhibition) at 10 µM; 2,400 compounds, 40% hits;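 active = thallium flux ratio, averaged over three wells, more than 5 SD below the buffer control mean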;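 note: host cells are CHO cells without KCNK3 induction; ratio is peak minus trough fluorescence over baseline then normalized to buffer controls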
# * hit, by the source's call; i = inactive; · = no result shown; + = active, no number. Only some compounds are listed: those with a hit (about 3.7% of all), similar ones and a draw of the others. Unless noted, the rule behind the calls is not given here.
SMILES,KCNK3 block,hERG rescue,KCNK9 inh-1,Kir21 block,KCNQ1 act,KCNQ1 block,hERG ctr,KCNK9 inh-2,Kir21 ephys inh,others
O=C(c1ccco1)N(CCC(c1ccccc1)c1ccco1)Cc1ccco1 (stereo not drawn),i,-19.3,-8.2*,-6.13*,i,i,i,48.0%*,i,KCNK9 inh conf=40.0%*;Kir2-1 spec=i;HEK293 Tl ctr=36.5%*
O=C(c1ccc(Cl)cc1)C1C2C(=O)N(c3ccccc3)C(=O)C2C2CCCN21 (stereo not drawn),i,-15.6,i,-2.15,i,i,·,·,·,
Brc1ccc(Br)c2cnccc12,i,·,·,·,·,·,·,·,·,
COc1ccc(CN2CCCC(C(=O)c3ccc4c(c3)OCO4)C2)c(F)c1 (stereo not drawn),i,-8.9,i,-6.43*,i,i,46.0%*,i,23.3%*,KCNK9 inh conf=i;Kir2-1 spec=i;HEK293 Tl ctr=i
O=C(N/N=C/c1cccc(Oc2ccccc2)c1)c1cccc(O)c1,-12.9*,-27.3,i,-8.12*,i,i,i,i,41.2%*,KCNK3 inh conf=131.0*;KCNK3 noninduced=0.12*
CN(C(=O)CSc1nc(-c2ccc(C(C)(C)C)cc2)c(C#N)c(=O)[nH]1)C1CCCCC1,i,-14.6,i,1.04,i,7*,·,·,·,KCNQ1 inh valid=54.5*;CHO Tl flux=0.416;KCNQ2 spec=79.3%*;KCNQ1-KCNE1 inh=i;KCNK9 inh conf=i;Kir2-1 spec=i;HEK293 Tl ctr=29.0%*
CCOc1ccc2[nH]c3c(NCCOC)ncnc3c2c1,i,-6.3,i,0.11,i,i,·,·,·,
COc1ccc(CN2CCCN(S(=O)(=O)c3ccc(Br)cc3)CC2)cc1,i,-11.3,i,-6.78*,i,i,67.0%*,i,31.2%*,
Cc1ccc(CN=C(Nc2ccccc2)NC2CCCCC2)cc1,i,-4.4,i,-6.51*,i,9*,·,·,·,KCNQ1 inh valid=67.5*;CHO Tl flux=0.529;KCNQ2 spec=i;KCNQ1-KCNE1 inh=41.0%*
CS(=O)(=O)N(Cc1cccc(CN(C(C(=O)O)c2ccccc2)S(C)(=O)=O)c1)C(C(=O)O)c1ccccc1 (stereo not drawn),i,-2.8,i,0.97,i,i,·,·,·,
C#Cc1ccc([C@H]2C=C(C(=O)NCc3ccccc3)O[C@@H](OCc3ccc(CO)cc3)C2)cc1,i,-6.6,i,-1.19,i,i,·,·,·,KCNK9 inh conf=i;Kir2-1 spec=i;HEK293 Tl ctr=i
O=C(C[n+]1ccc(/C=N/O)cc1)N1CCCCC1,i,-16.4,i,-0.72,i,i,·,·,·,
CC1CCCN(C(=O)CN(C)S(=O)(=O)c2cccc3nsnc23)C1 (stereo not drawn),i,-7.6,i,-0.45,i,i,·,·,·,
CSc1ccc(CN2CCC(CO)(CCOc3ccccc3)CC2)cc1,i,-14.7,i,-5.84*,i,i,73.0%*,i,7.3%*,
CSCc1ccc(C(=O)N2CCCC(Nc3ccc(F)cc3)C2)o1 (stereo not drawn),i,-15.0,i,-5.72*,i,i,i,i,28.7%*,KCNK9 inh conf=i;Kir2-1 spec=33.0%*;HEK293 Tl ctr=i
CC(=O)c1cc(Cl)ccc1OCc1cccc(S(=O)(=O)N2CCOCC2)c1,i,-22.5,i,-2.54,i,i,·,·,·,
COc1ccc2c(c1)-c1nc(NC(=O)c3cccs3)sc1CC2,i,-10.8,-16.1*,0.7,i,7*,·,·,·,KCNQ1 inh valid=107.5*;CHO Tl flux=0.387;KCNQ1 APC inh=i;KCNQ2 spec=100.3%*;KCNQ1-KCNE1 inh=189.5%*;KCNK9 inh conf=75.0%*;Kir2-1 spec=i;HEK293 Tl ctr=35.0%*
CCC(=O)Nc1cc(-c2nn(C)c(=O)c3ccccc23)ccc1N1CCOCC1,i,-2.7,i,-7.57,i,i,·,·,·,
CCCCOc1c(Br)cc(/C=N/O)cc1OCC,i,-3.2,i,-7.3*,i,i,i,i,11.1%*,
O=C(C[C@@H]1C/C=C\CCC(=O)O[C@H](c2ccccc2)CNC1=O)N[C@H](CO)Cc1ccccc1,i,·,·,·,·,·,·,·,·,
O=C1c2ccccc2OC2(C=Cc3ccccc3O2)N1Cc1ccccc1 (stereo not drawn),i,-9.4,-13.7*,0.02,i,7*,·,·,·,KCNQ1 inh valid=116.0*;CHO Tl flux=0.376*;KCNQ2 spec=109.0%*;KCNQ1-KCNE1 inh=157.5%*;KCNK9 inh conf=46.5%*;Kir2-1 spec=i;HEK293 Tl ctr=34.0%*
c1ccc(CNc2c3ccccc3nc3ccccc23)cc1,i,-24.3,i,-8.29*,i,8*,70.0%*,i,15.5%*,KCNQ1 inh valid=39.0*;CHO Tl flux=0.41;KCNQ2 spec=66.0%*;KCNQ1-KCNE1 inh=48.5%*
Cc1nn(-c2ccccc2)c(C)c1/C=N/NC(=O)c1cc(-c2cccs2)[nH]n1,i,-8.3,i,1.1,i,i,·,·,·,
CC(C)c1ccc(C(C)NCCS(=O)(=O)c2ccc(Cl)cc2)cc1 (stereo not drawn),i,-15.2,i,-8.04*,i,i,i,i,5.1%*,
Cc1onc(-c2ccccc2Cl)c1C(=O)c1ccccc1,i,-10.5,i,-6.37*,i,i,i,i,10.7%*,
